High-throughput results (PubChem BioAssay)
MrgX1 agonist: human MrgX1 receptor agonism, primary screen; B-score at 10 µM; Q96LB2; 310,000 tested, 0.44% active; AID 588627; MrgX1-HEK293 cells, Fluo-4 calcium fluorescence, agonist mode; stronger effect = higher value;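 active means calcium response B-score plate-corrected fluorescence ratio at least 3 library SD, with starting fluorescence B-score inside 5 SD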
Target sequence (Q96LB2 whole entry, looked up): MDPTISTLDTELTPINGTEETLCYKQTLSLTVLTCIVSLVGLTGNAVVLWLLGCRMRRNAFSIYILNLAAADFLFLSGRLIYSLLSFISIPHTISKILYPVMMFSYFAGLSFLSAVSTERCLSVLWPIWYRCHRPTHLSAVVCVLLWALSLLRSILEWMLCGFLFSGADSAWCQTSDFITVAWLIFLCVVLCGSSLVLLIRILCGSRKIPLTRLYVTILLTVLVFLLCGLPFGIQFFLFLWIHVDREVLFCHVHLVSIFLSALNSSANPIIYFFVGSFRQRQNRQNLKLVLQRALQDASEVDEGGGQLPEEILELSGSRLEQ
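Material: MrgX1-expressing HEK293 cells; input: 15,000 cells per well; doses: test compound given as first of three sequential additions; schedule: overnight plating before 1 h dye loading; technique: Fluo-4 NW calcium-flux fluorescence, kinetic read; evaluation: baseline-normalised fluorescence change ratio, B-scored; control set: plate-wise positive and negative controls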
MrgX1 antag: antagonists of human MrgX1 receptor. Q96LB2. MRGX1-HEK293 calcium flux, Fluo-4, BAM8-22 antagonism; stronger effect = lower value. B-score at 10 µM. 310,000 tested, 1.3% active. AID 588676;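 active means calcium-response B-score plate-corrected more than 3 library SD below zero, starting fluorescence within 5 deviations, no agonist response on first addition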;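 further: peak minus trough fluorescence over baseline after final BAM8-22 challenge near maximal dose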
Cl transport mod: modulates chloride dependent transport by human KCC2; KCC2 cells, thallium flux FluoZin-2 fluorescence; B-score of Tl+ flux slope (higher = more flux/activation; lower = inhibition) at 10 µM; 190,000 tested, 2.2% active; AID 1456;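 active means thallium flux slope and its plate-corrected score both differing from the plate sample mean at a set confidence after two filtering rounds, in either direction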;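 further: slope of fluorescence scaled to starting intensity during 10 to 20 s after thallium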
RGS4 block: inhibitors of human RGS4; HEK293 M3R/RGS4 inducible, Fluo-4 calcium flux; stronger effect = higher value; triggered by carbachol at its EC20; B-score at 10 µM; AID 463165; 310,000 tested, 0.45% active;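 active means B-score, a plate-corrected calcium signal, over three deviations above library mean, with baseline fluorescence within five deviations of library mean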;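 further: RGS4 expression induced by doxycycline in cells with stable M3 receptor; B-score is computed from the integrated fluorescence ratio over baseline after carbachol; higher B-score means a larger calcium signal and so more RGS4 inhibition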
Target sequence (P49798 whole entry, looked up): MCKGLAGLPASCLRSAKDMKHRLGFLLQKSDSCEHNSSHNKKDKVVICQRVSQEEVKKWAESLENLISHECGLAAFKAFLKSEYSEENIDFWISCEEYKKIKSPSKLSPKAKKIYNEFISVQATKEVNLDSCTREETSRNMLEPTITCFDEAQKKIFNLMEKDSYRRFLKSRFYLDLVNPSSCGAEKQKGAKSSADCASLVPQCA
RGS4 act: potentiators or activators of RGS4; HEK293 M3R/inducible RGS4, carbachol calcium flux Fluo4; stronger effect = lower value; B-score at 10 µM; 310,000 tested, 0.92% active; AID 463111;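 active means B-score of the integrated calcium signal more than 4 SD below the library mean, with starting fluorescence not abnormally high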;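 further: negative B-score means reduced calcium response which marks RGS4 activation or potentiation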
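Test system: HEK293 cells with stable M3R and inducible RGS4; also added: carbachol at ECmax as muscarinic agonist stimulus; schedule: dye loading 30 min 37 °C, buffer rest 30 min RT; technique: kinetic calcium fluorescence imaging with Fluo4-AM dye, 2 µM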
MrgX1 allo act: human MrgX1 positive allosteric modulation, primary screen; MrgX1-HEK293, Fluo-4 calcium flux, FDSS; stronger effect = higher value; B-score at 10 µM; 310,000 tested, 0.63% active; AID 588675;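 active means plate-corrected calcium response at least 3 library SD above typical, normal starting fluorescence, not activating the receptor alone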;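 further: compound read alongside a low EC10 to EC30 dose of BAM8-22 agonist; peak minus trough fluorescence over baseline measured at the second addition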
KCC2 secondary: KCC2 (human) modulation, secondary assay; 3,700 tested, 15% active; normalised thallium flux (F/F0 slope) at 10 µM; HEK293-KCC2, thallium flux, FluoZin2 fluorescence; stronger effect = higher value; shares compounds with Cl transport mod; AID 1713;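 active means thallium flux slope above the same plate's solvent-only control mean plus 3 SD; inconclusive means the two replicate wells disagree; inactive means no significant difference from solvent-only control wells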
KCC2 bumet counter: thallium flux despite bumetanide block in KCC2 cells, secondary assay 3. AID 1714. HEK293-KCC2 + bumetanide/ouabain, thallium flux FluoZin2; stronger effect = higher value. normalized thallium flux at 10 µM. shares compounds with Cl transport mod. 3,700 tested, 49% active;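 active means thallium entry rate above the same plate's blocked-transporter control wells by more than 3 SD; inconclusive means the two repeat wells disagree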;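 further: raw slope of fluorescence over initial fluorescence between 10 and 20 s after thallium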
KCC2 secondary2: KCC2 (human) modulation, second secondary assay. normalized thallium flux at 10 µM. HEK293-KCC2, thallium flux FluoZin2 fluorescence; actives lie on both sides; F/F0 rise rate, 10–20 s post-thallium. 3,700 tested, 23% active. AID 1715. shares compounds with Cl transport mod;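 active means thallium flux slope more than 3 SD above or below the plate's solvent-only control mean, mostly below; inconclusive means the two repeat wells disagreed; inactive means no significant shift from solvent-only controls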;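 further: raw slope with 0.1% DMSO as baseline and bumetanide as block control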
HEK counter1: parental HEK flux effect, counter-screen. shares compounds with Cl transport mod. HEK293 parental cells, thallium flux FluoZin2, ouabain; baseline-ratio fluorescence slope, 10–20 s after thallium. thallium flux rate (normalised fluorescence) at 10 µM. 3,700 tested, 46% active. AID 1716;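 active means thallium flux rate significantly above the same plate's solvent-only control wells, beyond their mean plus 3 SD; inconclusive means the two replicate wells gave conflicting results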
KCC2 ouabain: confirmation of human KCC2 modulators with ouabain. raw Tl+ flux slope (below DMSO = inhibition, above = activation) at 10 µM. shares compounds with Cl transport mod. 3,700 tested, 48% active. AID 1717. HEK293-KCC2, thallium flux FluoZin2 fluorescence; bidirectional: low = inhibitor, high = activator;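 active means thallium flux slope beyond 3 SD from same-plate DMSO control mean in most replicates, usually higher, sometimes lower; inconclusive means repeat tests gave conflicting results; inactive means no significant difference from controls in most replicates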;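 further: slope of initial-normalized fluorescence between seconds 10 and 20 after thallium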
HEK counter2: counter-screen for KCC2 modulators: effect in parental HEK293 cells | shares compounds with Cl transport mod | thallium flux FluoZin-2 fluorescence slope | thallium flux slope at 10 µM | 3,700 tested, 33% active;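 active means thallium flux slope above the same plate's solvent-control mean plus 3 SD in both duplicate wells; inconclusive means duplicate wells that disagreed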;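 further: run without ouabain in cells lacking the KCC2 cotransporter; slope of fluorescence scaled to its starting value between 10 and 20 s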
Numbers without * were called inactive; i = inactive; ? = inconclusive; / = no result given. Shown are actives, neighbours in structure and some others; about 4.7% of the full set was active somewhere.

SMILES	MrgX1 agonist	MrgX1 antag	Cl transport mod	RGS4 block	RGS4 act	MrgX1 allo act	KCC2 secondary	KCC2 bumet counter	KCC2 secondary2	HEK counter1	KCC2 ouabain	HEK counter2
COc1ccc(C(=O)Nc2cc(OC)c(Cl)cc2OC)cc1	i	i	-4.5*	i	i	i	0.0098	0.0086*	0.033	0.015*	0.021	0.011
CCOC(=O)C1CCCN(C(=O)Cn2nc(C)c3c(C)n(-c4ccccc4)nc3c2=O)C1 (configuration not stated)	i	i	/	i	i	i	/	/	/	/	/	/
O=[N+]([O-])c1ccc(/C=N/NC(=S)Nc2ccccc2)o1	i	i	5.4*	i	i	i	0.013*	0.026*	0.031	0.014*	0.028*	0.011*
Cc1ccc(C)c(/C=C(\C(=O)O)c2ccc(S(=O)(=O)N3CCCCC3)s2)c1	i	i	-2.5	i	i	i	/	/	/	/	/	/
N=C1C(c2nc3ccccc3s2)=C(O)CN1Cc1ccco1	i	i	3.6*	i	i	i	0.0062	?	0.029	0.0075	0.018	0.011
CC1Cc2ccccc2N1C(=O)c1ccc(N2CCCC2)c([N+](=O)[O-])c1 (configuration not stated)	i	i	-6.5*	i	i	i	0.0068	0.0047	0.02*	0.0071	0.013*	0.01
O=C(NC1CCCC1)C(c1ccccc1F)N(C(=O)c1csnn1)c1ccccc1 (configuration not stated)	/	/	/	i	i	/	/	/	/	/	/	/
Cc1onc(-c2cccc(Cl)c2Cl)c1C(=O)O/N=C(\N)c1ccc([N+](=O)[O-])o1	i	i	-4.9*	i	-8.7*	i	0.007	0.0033	?	0.0048*	0.017	0.0079*
O=C(Nc1nnc(-c2ccc(F)cc2)s1)Nc1ccccc1F	i	i	-0.56	i	i	i	/	/	/	/	/	/
Cc1noc(C)c1S(=O)(=O)N1CCC(C(=O)N2CCN(c3ccc(F)cc3)CC2)CC1	i	i	-4.9*	i	i	i	0.0056	?	0.026*	0.007	?	0.011
CNC(=S)N/N=C/c1c(C)nn(-c2ccccc2)c1Cl	i	i	1.2	i	i	i	/	/	/	/	/	/
Cc1cc([N+](=O)[O-])cc(/C=N/n2c(C)nc3ccccc3c2=O)c1O	i	i	-3.3*	i	i	i	0.0072	?	0.029	0.0078	?	0.011
COc1ccc2nc(N3CCCCC3)c(/C=C3\SC(=S)NC3=O)cc2c1	i	i	45*	i	i	i	0.016*	0.058*	0.032	0.075*	0.045*	0.017*
O=C(Nc1ccc(Cl)c(Cl)c1)Nc1ccccc1C(=O)O	i	i	-4.5*	i	i	i	0.014	?	0.024*	0.0065	0.013	0.0094
Cc1ccc(NC(=O)CNC(=O)CC23CC4CC(CC(C4)C2)C3)c(O)c1	i	i	/	i	i	i	/	/	/	/	/	/
Cc1ccc(C(=O)NCCNc2nc3cc(C)c(C)cc3cc2C)cc1	i	i	-0.4	i	i	i	/	/	/	/	/	/
CCOc1ccc(-c2c(C(=O)N/N=C(\C)c3cccnc3)nnn2-c2nonc2N)cc1	i	i	/	i	i	i	/	/	/	/	/	/
Cc1nc(SC2CC(=O)N(c3ccccc3)C2=O)nc2c1CCCC2 (configuration not stated)	i	i	/	i	i	i	0.0062	0.0038	0.026*	?	0.016*	0.01
Cc1nonc1NC(=O)CSc1nc(C2CCCCC2)nc2ccccc12	i	i	-6.1*	i	i	i	?	0.0063	0.031	0.0072	0.015*	0.01
Cc1ccsc1C(=O)Nc1nnc(-c2ccco2)o1	i	i	/	i	i	i	0.013*	0.026*	0.032	0.015*	0.03*	0.011*
CCCCNC(=O)c1onc(CSc2cccc3ccccc23)c1C(=O)O	i	i	-4.8*	i	i	i	0.0073	0.006	0.029	?	0.018*	0.0094
N#CC1=C(N)Oc2n[nH]c(-c3ccccc3)c2C12C(=O)Nc1ccccc12 (configuration not stated)	i	i	0.038	i	i	i	/	/	/	/	/	/
CCn1nc(NC(=O)c2ccccn2)c2cc3cc(C)ccc3nc21	i	i	7.3*	i	i	i	0.0056	0.0036	0.026	0.0073	0.018	?
O=C(C1CCN(S(=O)(=O)c2cccc3nsnc23)CC1)N1CCc2ccccc21	i	i	-3.6	i	i	i	/	/	/	/	/	/
Cc1ccc(SCC(=O)Nc2cc([N+](=O)[O-])ccc2O)cc1	i	i	-3.5	i	i	i	/	/	/	/	/	/
SMILES	MrgX1 agonist	MrgX1 antag	Cl transport mod	RGS4 block	RGS4 act	MrgX1 allo act	KCC2 secondary	KCC2 bumet counter	KCC2 secondary2	HEK counter1	KCC2 ouabain	HEK counter2
CC(C)(C)n1[nH]c2c3c(ccc2c1=O)C(=O)c1ccccc1C3=O	i	i	/	i	i	i	0.0056	0.0053	0.029	0.0082	0.019	0.012
Cc1cc(NCCOCCO)n2c(nc3ccccc32)c1C#N	i	i	/	i	i	i	/	/	/	/	/	/
CCCCOc1cccc(C(=O)NC(=S)Nc2cccc(C(F)(F)F)c2)c1	i	i	6.5*	i	i	i	0.0075	0.016*	?	0.02*	0.027*	0.016*
O=C(c1ccc(F)cc1)C1CCN(C(=O)c2ccccc2F)CC1	i	i	/	i	i	i	/	/	/	/	/	/
Cc1ccc(S(=O)(=O)CCC(=O)N2CCN(c3ccc([N+](=O)[O-])cc3)CC2)cc1	i	i	/	i	i	i	/	/	/	/	/	/
CCN(CC)CCn1c(=S)[nH]c2ccc(Cl)cc2c1=O	i	i	25*	i	i	i	0.01	0.017*	0.038	?	0.03*	0.014
NNC(=O)Cn1c(SCc2ccccc2)nc2ccccc21	i	i	-3.3*	i	i	i	0.0074	0.0045	0.03	0.0074	0.018	0.0099
